Article PMC11622326 (Diabetes, obesity & metabolism, 2024)

Columns and labels:
[1] = test system: DIO mice; experiment: Efficacy of 5A1MQ in DIO mice: body weight, whole-body composition, food intake; type: in vivo, mouse; conditions: for absolute fat mass gain: by study termination, control 4.7 g
Method in brief: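 Male C57BL/6 mice (~18 weeks) kept on HFD for ≥12 weeks, singly housed, stabilised at ~40–50 g. After handling and 3 days of sham saline SC injections, randomised by baseline body composition (n=8/group). Saline, 10 or 32 mg/kg/day SC once daily at 4–5 PM for 30 days. Weight and food intake measured twice weekly; EchoMRI on days −1, 8, 15, 23, 29. Two-way repeated-measures ANOVA with FDR correction; ANCOVA with body weight covariate; mean ± SEM.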

[2] = test system: DIO mice; experiment: Non-fasted; type: in vivo, mouse
Method in brief: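 HFD-fed obese male C57BL/6 mice (n=8/group) received saline, 10 or 32 mg/kg/day SC once daily. Tail blood was taken noon–1 PM without fasting on days −7, 0, 7, 14, 21 and 28. Glucose read by test strip; plasma insulin by ELISA. Change expressed from Day 0 baseline.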

[3] = test system: DIO mice; experiment: Oral glucose tolerance test; type: in vivo, mouse; conditions: Day 21, high-dose 32 mg/kg/day SC vs control and low-dose
Method in brief: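 Performed on day 21 in obese HFD mice dosed daily SC (saline, 10 or 32 mg/kg/day). After fed-state bleed, mice fasted 4 h, receiving their treatment at 3 h of fasting. One hour post-dose, 2 g/kg oral glucose bolus. Blood glucose at 0, 15, 30, 60 and 120 min; plasma insulin at 0 and 15 min.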

[4] = test system: DIO mice; experiment: Terminal liver weight, histopathology, F4/80 and liver triglycerides in DIO mice; type: in vivo, mouse
Method in brief: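 Terminal day-30 livers from obese HFD mice treated daily SC (saline, 10 or 32 mg/kg/day; dosed 1 h pre-sacrifice, 4 h fast). Whole liver weighed. Left-lobe sections flash-frozen for triglyceride assay or formalin-fixed, paraffin-embedded for H&E and F4/80 IHC. Outputs: steatosis, inflammation, ballooning and NAS scores; hepatocyte count; cross-sectional area; F4/80-stained area by image analysis.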

[5] = test system: DIO mice; experiment: Terminal serum chemistry and complete blood count in DIO mice; type: in vivo, mouse
Method in brief: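 Day-30 cardiac-puncture blood (~700 μL) from obese HFD mice given saline, 10 or 32 mg/kg/day SC daily. Mice were dosed 1 h before CO2 euthanasia after a 4 h fast. 300 μL used for complete blood count; 150 μL for serum chemistry (TG, ALT, AST, ketones, CK, LDH, lipids). Some endpoints analysed by Kruskal-Wallis test.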

[6] = Acute intravenous dosing plasma PK in mice; type: in vivo, mouse; conditions: IV 5 mg/kg
Method in brief: (§1)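 Male C57BL/6 mice (~8 weeks) fasted ~12 h before dosing; food returned 4 h post-dose. Single dose at 5 mg/kg IV (n=3) or 30 mg/kg PO (n=3). Saphenous cross-sampling at 0.0833 h (IV only), 0.25, 0.5, 1, 2, 4, 8, 12 h (PO only) and 24 h. K2EDTA plasma stored at −70°C, then LC-MS/MS. Mean ± SD.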

[7] = Acute oral dosing plasma PK in mice; type: in vivo, mouse
Method in brief: as §1

[8] = Acute and repeat SC dosing plasma PK in mice; type: in vivo, mouse; conditions: for Cmax: plasma
Method in brief: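 Male C57BL/6 mice (18–20 weeks), non-fasted, on certified chow, group-housed. Acute arm (n=6): single 25 mg/kg SC. Repeat arm (n=12): 25 mg/kg SC once daily for 5 days. Plasma stored at −70°C and assayed by LC-MS/MS. Mean ± SD.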

[9] = Tissue distribution of 5A1MQ after repeat SC dosing in mice; type: in vivo, mouse
Method in brief: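 Male C57BL/6 mice (18–20 weeks) given 25 mg/kg SC once daily for 5 days. On day 5, subsets (n=3/timepoint) bled by cardiac puncture at 1, 4 and 8 h post-dose. Epididymal white fat, liver and quadriceps collected terminally and stored at −70°C. Plasma and tissue levels measured by LC-MS/MS; tissue-to-plasma ratios derived.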

[10] = Terminal liver 5A1MQ concentration in DIO mice; type: in vivo, mouse; conditions: high-dose 32 mg/kg/day SC, ~1–2 h post-dosing on Day 30
Method in brief: (§2)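 On day 30, obese HFD mice were dosed (saline, 10 or 32 mg/kg/day SC) 1 h before euthanasia, fasted 4 h, and killed by CO2. Left liver lobe cut into ~30 mg sections, flash-frozen, and assayed by LC-MS/MS for test compound and 1-MNA. Quantitation limit 1 ng/mL.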

[11] = test system: 1-MNA; experiment: Terminal liver 1-MNA level in DIO mice; type: in vivo, mouse; conditions: high-dose 32 mg/kg/day SC, ~1–2 h post-dosing on Day 30
Method in brief: as §2

[12] = biological target: T1, mouse NNMT (Mus musculus, UniProt O55239); experiment: In vitro biochemical assay against mouse NNMT enzyme
T1 sequence (O55239 1-264): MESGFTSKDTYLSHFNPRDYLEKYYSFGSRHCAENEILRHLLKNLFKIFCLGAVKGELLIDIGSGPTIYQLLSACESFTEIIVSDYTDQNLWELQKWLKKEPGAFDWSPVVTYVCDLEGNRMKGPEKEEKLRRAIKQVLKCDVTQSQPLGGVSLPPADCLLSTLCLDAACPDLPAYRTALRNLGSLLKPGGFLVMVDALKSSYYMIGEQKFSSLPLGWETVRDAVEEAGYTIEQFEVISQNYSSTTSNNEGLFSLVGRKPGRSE

[13] = Solubility in aqueous and simulated gastric fluids; type: physicochemical
[14] = Mouse plasma protein binding; type: in vitro ADME
[15] = Metabolic stability in cryopreserved mouse hepatocytes; type: in vitro ADME
[16] = test system: Cerep panel of major receptors, enzymes, and uptake transporter proteins; experiment: Cerep off-target panel; conditions: 10 μM
[17] = biological target: T2, monoamine oxidase-A (MAO-A) (Homo sapiens, UniProt P21397); experiment: Cerep panel: MAO-A inhibition; type: biochemical; conditions: 10 μM
T2 sequence (P21397 1-527): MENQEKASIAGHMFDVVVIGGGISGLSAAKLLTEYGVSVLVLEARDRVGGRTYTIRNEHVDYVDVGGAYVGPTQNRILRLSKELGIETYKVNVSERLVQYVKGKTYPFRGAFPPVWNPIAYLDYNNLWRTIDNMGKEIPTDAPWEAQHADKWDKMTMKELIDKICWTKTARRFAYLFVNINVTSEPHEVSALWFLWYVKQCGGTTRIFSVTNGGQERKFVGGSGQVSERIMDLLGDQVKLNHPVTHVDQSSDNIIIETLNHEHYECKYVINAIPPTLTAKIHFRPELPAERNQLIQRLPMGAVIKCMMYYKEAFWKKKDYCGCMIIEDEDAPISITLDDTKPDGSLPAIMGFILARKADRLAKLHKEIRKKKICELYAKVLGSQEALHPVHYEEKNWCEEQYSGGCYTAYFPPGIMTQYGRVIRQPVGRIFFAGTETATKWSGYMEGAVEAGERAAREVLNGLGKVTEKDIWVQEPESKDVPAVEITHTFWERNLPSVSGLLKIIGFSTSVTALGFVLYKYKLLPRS

[18] = statistically significant only at the low dose (p<0.05 vs control)
[19] = SC 25 mg/kg once-daily for 5 days
[20] = SC 25 mg/kg single (acute) dose
[21] = SC 25 mg/kg once-daily x5, 1 h post-dose
[22] = SC 25 mg/kg once-daily x5, 8 h post-dose

With `C[n+]1cccc2c(N)cccc21` [5A1MQ, 5-amino-1-methylquinolium] the longitudinal lean mass ([1]; 10 and 32 mg/kg/day SC) was “no significant main treatment effect”, the food intake ([1]; 10 and 32 mg/kg/day SC, treatment effect) was “no main effect” and the “absolute fat mass gain” value ([1]; high-dose 32 mg/kg/day SC) was 1.3 g. The “absolute fat mass gain” value ([1]; low-dose 10 mg/kg/day SC) was 4.7 g, the “weekly fed-state blood glucose” value ([2]; 10 and 32 mg/kg/day SC) was “did not alter” and the “fed-state plasma insulin decrease from baseline (Day 0) to Day 28” value ([2]; high-dose 32 mg/kg/day SC, control increased by 112%) was 9%. For the same compound, the “fed-state plasma insulin increase from baseline (Day 0) to Day 28” value ([2]; low-dose 10 mg/kg/day SC, control increased by 112%) was 46%, the “OGTT circulating glucose levels at 15- and 30-min post-bolus glucose” value [3] was “significantly decreased” and the “OGTT plasma insulin at 15 min post-glucose loading” value ([3]; p<0.0001) was “suppressed”. The hepatocyte cell count ([4]; 10 and 32 mg/kg/day SC, p<0.0001) was “significant main effects of treatment”, the “NAFLD activity score (NAS)” value ([4]; 10 and 32 mg/kg/day SC, p<0.0001 high dose vs control) was “dose-dependent improvement” and the whole-liver cross-sectional area ([4]; 10 and 32 mg/kg/day SC, p=0.0015) was “significant main effects of treatment”. For the same compound, the “liver TG levels” value ([4]; 10 and 32 mg/kg/day SC, p=0.0169) was “significantly reduced”, the “liver F4/80 signal (macrophage marker)” value ([4]; high-dose 32 mg/kg/day SC vs control, p<0.05) was “significantly lowered” and the terminal liver weight ([4]; high-dose 32 mg/kg/day SC, control average 2.1 g) was 1.4 g. The “reduction in microvesicular steatosis compared to controls” value ([4]; high-dose 32 mg/kg/day SC, p<0.01) was 73%, the liver lobular inflammation ([4]; p<0.01 high dose vs control) was “significantly reduced” and the hepatocellular ballooning ([4]; p<0.05 high dose vs control) was “significantly reduced”. The “decrease in monocytes vs control” value ([5]; high-dose 32 mg/kg/day SC, p<0.001) was 50%, the “decrease in lymphocytes vs control” value ([5]; high-dose 32 mg/kg/day SC, p<0.05) was 31% and the “serum ketone body levels” value ([5]; p<0.0001 high dose vs control) was “dose-dependently decreased”. For the same compound, the “serum ALT” value ([5]; p<0.001 high-dose vs control) was “dose-related decreases”, the “serum TG levels” value ([5]; p<0.01 high-dose vs control) was “significantly lower” and the “serum AST” value ([5]; p<0.01 low-dose vs control) was “dose-related decreases”. For the same compound, the “total white blood cell count” value ([5]; p<0.05 high-dose vs control) was “significantly reduced”, the “serum CK” value [5, 18] was “significantly lowered” and the “serum LDH” value [5, 18] was “significantly lowered”. For the same compound, the plasma clearance [6] was 101 mL/min/kg, the terminal half-life [6] was 6.3 h and the “steady-state volume of distribution” value ([6]; estimated) was 39 L/kg. The “AUC0-∞” value ([6]; plasma) was 825 ng·h/mL, the Cmax ([6]; plasma) was 2,009 ng/mL and the Tmax ([7]; PO 30 mg/kg) was 4 h. The estimated terminal half-life ([7]; PO 30 mg/kg) was 14.8 h, the oral bioavailability ([7]; PO 30 mg/kg vs IV 5 mg/kg) was 3.5% and the “AUC0-∞” value ([7]; PO 30 mg/kg, plasma) was 224 ng·h/mL. For the same compound, the Cmax ([7]; PO 30 mg/kg, plasma) was 14.5 ng/mL, the “Plasma AUC0-∞” value [8, 19] was 4,687 ng*h/mL and the Tmax [8, 19] was ~ 15 minutes. For the same compound, the “estimated terminal half-life (T1/2)” value [8, 19] was 12.8 h, the Cmax [8, 19] was 5,130 ng/mL and the “Plasma AUC0-∞” value [8, 20] was 7,031 ng*h/mL. For the same compound, the “estimated terminal half-life (T1/2)” value [8, 20] was 13.3 h, the Tmax ([8]; SC 25 mg/kg single dose) was ~ 15 minutes and the Cmax ([8]; SC 25 mg/kg single dose) was 7,010 ng/mL. The EWAT-to-plasma ratio [9, 21] was 1.4, the liver-to-plasma ratio [9, 21] was 0.09 and the “mean total exposure level in liver” value [9, 21] was 83 ng/ng. It also gave a muscle-to-plasma ratio [9, 21] of 2.2, an EWAT-to-plasma ratio [9, 22] of 31.1 and a liver-to-plasma ratio [9, 22] of 1.4. The muscle-to-plasma ratio [9, 22] was 17.0, the “liver concentration of 5A1MQ” value [10] was 28.5 ng/g and the “mean reduction in 1-MNA level in the liver relative to controls” value [11] was 39%. For the same compound, the “mouse NNMT IC50” value [12] was 0.078 µg/mL, the solubility ([13]; phosphate buffered saline) was greater than 100 mg/mL and the solubility ([13]; simulated gastric fluids) was greater than 10 mg/mL. The “mouse plasma protein binding (Fb)” value [14] was 7%, the clearance [15] was 57.9 mL/min/kg and the “half-life (T1/2)” value [15] was less than 7 min. The “activity against Cerep panel targets (all except MAO-A)” value [16] was “no significant activity” and the “inhibition of monoamine oxidase-A (MAO-A)” value [17] was 67.4%.
